Assay results reported in ChEMBL document CHEMBL1137561 (J Med Chem, 2007).
pEC50, pKi: −log10 of the molar value.

Columns and labels:
[1] = test system: Human immunodeficiency virus 1; experiment: Antiviral activity against HIV1 with reverse transcriptase IRLL98 mutation in MT4 cells assessed as inhibition of viral induced cytopathic effect by MTT method; format: functional, organism-based; details: Human immunodeficiency virus 1, MT4
[2] = target: Human immunodeficiency virus type 1 reverse transcriptase (Human immunodeficiency virus 1, UniProt Q72547, Y188L); experiment: Inhibition of HIV1 reverse transcriptase Y188L mutant
[3] = Resistance index, Ratio of EC50 for drug-resistant HIV1 with RT Y188L mutation in MT4 cells to EC50 for HIV1 NL43 in MT4 cells
[4] = test system: Human immunodeficiency virus 1; experiment: Antiviral activity against HIV1 with reverse transcriptase K103N mutation in MT4 cells assessed as inhibition of viral induced cytopathic effect by MTT method; format: functional, organism-based; details: Human immunodeficiency virus 1, MT4
In short: (§1)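 MT-4 cells infected with the HIV-1 NNRTI-resistant mutant strain. Viable cells scored at day 5 post-infection by the MTT tetrazolium colorimetric method. […] Values are means ± SD from at least two experiments.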

[5] = Resistance index, Ratio of EC50 for drug-resistant HIV1 with RT Y181C mutation in MT4 cells to EC50 for HIV1 NL43 in MT4 cells
[6] = target: Human immunodeficiency virus type 1 reverse transcriptase (Human immunodeficiency virus 1, UniProt Q72547); experiment: Inhibition of wild type HIV1 3B reverse transcriptase
[7] = test system: Human immunodeficiency virus 1; experiment: Antiviral activity against HIV1 with reverse transcriptase Y181C mutation in MT4 cells assessed as inhibition of viral induced cytopathic effect by MTT method; format: functional, organism-based; details: Human immunodeficiency virus 1, MT4; in short: as §1
[8] = target: Human immunodeficiency virus type 1 reverse transcriptase (Human immunodeficiency virus 1, UniProt Q72547, K103N); experiment: Inhibition of HIV1 reverse transcriptase K103N mutant
[9] = test system: Human immunodeficiency virus 1; experiment: Antiviral activity against HIV1 with reverse transcriptase Y188L mutation in MT4 cells assessed as inhibition of viral induced cytopathic effect by MTT method; format: functional, organism-based; details: Human immunodeficiency virus 1, MT4
In short: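 MT-4 cells infected with the HIV-1 NNRTI-resistant mutant strain. Viable cells scored at day 5 post-infection by the MTT tetrazolium colorimetric method. Values are means ± SD from at least two experiments.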

[10] = target: Human immunodeficiency virus type 1 reverse transcriptase (Human immunodeficiency virus 1, UniProt Q72547, V179D); experiment: Inhibition of HIV1 reverse transcriptase V179D mutant
[11] = Resistance index, Ratio of EC50 for drug-resistant HIV1 with RT IRLL98 mutation in MT4 cells to EC50 for HIV1 NL43 in MT4 cells
[12] = test system: Human immunodeficiency virus 1; experiment: Antiviral activity against HIV1 NL43 in MT4 cells assessed as inhibition of viral induced cytopathic effect after 5 days by MTT method; details: Human immunodeficiency virus 1, NL43, MT4, 120 h
[13] = target: Human immunodeficiency virus type 1 reverse transcriptase (Human immunodeficiency virus 1, UniProt Q72547, L100I); experiment: Inhibition of HIV1 reverse transcriptase L100I mutant
[14] = Cytotoxicity against MT4 cells after 4 days by MTT method; format: cell-based; details: human
In short: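 Mock-infected (noninfected) MT-4 cells, run in parallel with the antiviral test. Viable cells read by the MTT tetrazolium colorimetric method. […] Means ± SD from at least two experiments. The top concentration was limited where compounds precipitated in the culture medium.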

[15] = Selectivity index, ratio of CC50 for MT4 cells to EC50 for HIV1 NL43 infected MT4 cells; format: functional
[16] = Inhibition of HIV1 reverse transcriptase Y1811 mutant; set-up: species or system Human immunodeficiency virus 1
In short: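 Recombinant HIV-1 RT Y181I mutant, purified to >95%, 10 min preincubation with inhibitor. Radioactive nucleotide incorporation into poly(rA)/oligo(dT) 10:1 was followed at varied nucleotide substrate levels, sampling every 2 min for initial velocities. Inhibitor spanned 0.2–5 Ki. Ki came from Lineweaver-Burk and Dixon plots. Means ± SD of at least three experiments.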

[17] = target: Human immunodeficiency virus type 1 reverse transcriptase (Human immunodeficiency virus 1, UniProt Q72547, V106A); experiment: Inhibition of HIV1 reverse transcriptase V106A mutant
[18] = Resistance index, Ratio of EC50 for drug-resistant HIV1 with RT K103N mutation in MT4 cells to EC50 for HIV1 NL43 in MT4 cells

SMILES: CCCN(C)c1nc(Cc2c(F)cccc2F)c(C)c(=O)[nH]1
- pEC50 [1]: 7.26
- pKi [2]: < 4.70
- Ratio EC50 [3]: 800
- pEC50 [4]: 6.12
- Ratio EC50 [5]: 19
- pKi [6]: 7.00
- pEC50 [7]: 7.41
- pKi [8]: < 4.70
- pEC50 [9]: 5.80
- pKi [10]: 6.70
- Ratio EC50 [11]: 27
- pEC50 [12]: 8.70
- pKi [13]: 4.74
- CC50 at 96 h [14]: > 81000 nM
- Ratio CC50/EC50 [15]: >40500
- pKi [16]: < 4.70
- pKi [17]: 8.10
- Ratio EC50 [18]: 375

SMILES: Cc1c(C(C)c2c(F)cccc2F)nc(N2CCC(C)CC2)[nH]c1=O (stereo unspecified)
- pEC50 [1]: 6.52
- Ratio EC50 [3]: 110
- pEC50 [4]: 6.49
- Ratio EC50 [5]: 5
- pEC50 [7]: 8.00
- pEC50 [9]: 6.66
- Ratio EC50 [11]: 150
- pEC50 [12]: 8.70
- CC50 at 96 h [14]: 54000 nM
- Ratio CC50/EC50 [15]: 27000
- Ratio EC50 [18]: 161

SMILES: Cc1c(Cc2c(F)cccc2F)nc(N2CCN(c3ccccn3)CC2)[nH]c1=O
- pKi [2]: 6.31
- pKi [6]: 7.30
- pKi [8]: < 4.70
- pKi [10]: 8.00
- pEC50 [12]: 7.92
- pKi [13]: < 4.70
- CC50 at 96 h [14]: > 63000 nM
- Ratio CC50/EC50 [15]: >5250
- pKi [16]: < 4.70
- pKi [17]: 8.00

SMILES: CCN(C)c1nc(Cc2c(F)cccc2F)c(C)c(=O)[nH]1
- pEC50 [1]: 6.38
- Ratio EC50 [3]: 444
- pEC50 [4]: 5.34
- Ratio EC50 [5]: 39
- pEC50 [7]: 6.15
- pEC50 [9]: 5.10
- Ratio EC50 [11]: 23
- pEC50 [12]: 7.74
- CC50 at 96 h [14]: > 85000 nM
- Ratio CC50/EC50 [15]: >4722
- Ratio EC50 [18]: 256

SMILES: O=c1cc(Cc2c(F)cccc2F)nc(N2CCCCC2)[nH]1
- pEC50 [1]: 5.66
- pKi [2]: < 4.70
- Ratio EC50 [3]: 615
- pEC50 [4]: < 5.00
- Ratio EC50 [5]: 55
- pKi [6]: 5.60
- pEC50 [7]: 6.15
- pKi [8]: < 4.70
- pEC50 [9]: 5.10
- pKi [10]: 5.30
- Ratio EC50 [11]: 169
- pEC50 [12]: 7.89
- pKi [13]: 5.00
- CC50 at 96 h [14]: > 82000 nM
- Ratio CC50/EC50 [15]: >6308
- pKi [16]: < 4.70
- pKi [17]: 6.70

SMILES: Cc1c(Cc2c(F)cccc2F)nc(N(C)C)[nH]c1=O
- pEC50 [1]: 6.30
- pKi [2]: 4.96
- pEC50 [4]: 5.62
- Ratio EC50 [5]: 364
- pKi [6]: 7.00
- pEC50 [7]: 5.74
- pKi [8]: 5.05
- pEC50 [9]: < 5.00
- pKi [10]: 5.80
- Ratio EC50 [11]: 100
- pEC50 [12]: 8.30
- pKi [13]: 5.00
- CC50 at 96 h [14]: > 89000 nM
- Ratio CC50/EC50 [15]: >17800
- pKi [16]: < 4.70
- pKi [17]: 6.15
- Ratio EC50 [18]: 480

SMILES: Cc1c(C(C)c2c(F)cccc2F)nc(N2CCCC(C)C2)[nH]c1=O (stereo unspecified)
- pEC50 [1]: 6.70
- Ratio EC50 [3]: 40
- pEC50 [4]: 6.71
- Ratio EC50 [5]: 5
- pEC50 [7]: 7.85
- pEC50 [9]: 6.92
- Ratio EC50 [11]: 67
- pEC50 [12]: 8.52
- CC50 at 96 h [14]: > 72000 nM
- Ratio CC50/EC50 [15]: >24000
- Ratio EC50 [18]: 64

SMILES: Cc1c(Cc2c(F)cccc2F)nc(N(C)C2CCCCC2)[nH]c1=O
- pEC50 [1]: 5.70
- Ratio EC50 [3]: 689
- pEC50 [4]: 5.36
- Ratio EC50 [5]: 16
- pEC50 [7]: 6.85
- pEC50 [9]: 5.21
- Ratio EC50 [11]: 222
- pEC50 [12]: 8.05
- CC50 at 96 h [14]: > 72000 nM
- Ratio CC50/EC50 [15]: >8000
- Ratio EC50 [18]: 489

SMILES: Cc1c(Cc2c(F)cccc2F)nc(N(C)C(C)C)[nH]c1=O
- pEC50 [1]: 7.10
- Ratio EC50 [3]: 1150
- pEC50 [4]: 5.92
- Ratio EC50 [5]: 15
- pEC50 [7]: 7.52
- pEC50 [9]: 5.64
- Ratio EC50 [11]: 40
- pEC50 [12]: 8.70
- CC50 at 96 h [14]: 79000 nM
- Ratio CC50/EC50 [15]: 39500
- Ratio EC50 [18]: 600

SMILES: Cc1c(Cc2c(F)cccc2F)nc(N2CCSCC2)[nH]c1=O
- pEC50 [1]: < 5.00
- pKi [2]: < 4.70
- pEC50 [4]: < 5.00
- pKi [6]: 6.82
- pEC50 [7]: < 5.00
- pKi [8]: < 4.70
- pEC50 [9]: < 5.00
- pKi [10]: 4.40
- pEC50 [12]: 8.40
- pKi [13]: 5.30
- CC50 at 96 h [14]: > 74000 nM
- Ratio CC50/EC50 [15]: >18500
- pKi [16]: < 4.70
- pKi [17]: 7.05
